# Results gathered from unrelated publications.
# Lines come from different studies, so protocols differ.
# Observed: cell growth or viability
Compound,cell line,method,time,IC50
Nc1ccn([C@@H]2O[C@H](CO)[C@@H](O)C2(F)F)c(=O)n1,HEK293,MTT,48 h,17.4 µg/mL
c1ccc(Oc2ccc(Nc3c4c(nc5ccccc35)CCC4)cc2)cc1,HEK293,resazurin,72 h,11.2 µM
Cc1ncsc1-c1ccc([C@H](C)NC(=O)[C@@H]2C[C@@H](O)CN2C(=O)[C@@H](NC(=O)CN2CCN(c3cc(-c4ccccc4O)nnc3N)CC2)C(C)(C)C)cc1,HCC515,ATP luminescence,7 days,0.182 µM
CCCCCC(=O)Nc1ccc(-c2ccc3ncn(CCC)c(=O)c3c2)cn1,NCI-H1975,CCK-8,72 h,0.074 µM
O=C(Nc1ccc(F)cc1)Nc1nc2cc(-c3ccc4ncn(CC(=O)N5CCOCC5)c(=O)c4c3)ccc2s1,NCI-H1975,MTT,72 h,> 20 µM
CCCn1cnc2ccc(-c3ccc(NC(=O)CNCC)nc3)cc2c1=O,NCI-H1975,CCK-8,72 h,8.79 µM
O=C(Nc1ccc(Cl)cc1)Nc1nc2cc(-c3ccc4ncn(CCN5CCOCC5)c(=O)c4c3)ccc2s1,NCI-H1975,MTT,72 h,> 20 µM
CCOc1ccc(Nc2c3c(nc4ccccc24)CCC3)cc1,HEK293,resazurin,72 h,18.1 µM
CN(C)C(=O)c1cc2cnc(Nc3ccc(-c4ccc5c(=O)cc(N6CCOCC6)oc5c4)cc3)nc2n1C1CCCC1,HEK293,ATP luminescence,72 h,0.55 µM
COc1cccc2c1C(=O)c1c(O)c3c(c(O)c1C2=O)C[C@@](O)(C(=O)CO)C[C@@H]3O[C@H]1C[C@H](N)[C@H](O)[C@H](C)O1,Pfeiffer,,96 h,0.0907 µM
Cc1cnc(Nc2ccc(OCCN3CCCC3)cc2)nc1Nc1cccc(S(=O)(=O)NC(C)(C)C)c1,SET-2,CCK-8,,1.01 µM
O=C(NCCc1ccccc1)Nc1nc2cc(-c3ccc4ncn(CCN5CCOCC5)c(=O)c4c3)ccc2s1,NCI-H1975,MTT,72 h,3.2 µM
CCCCC(=O)Nc1ccc(-c2ccc3ncn(CCC)c(=O)c3c2)c(C)n1,NCI-H1975,CCK-8,72 h,5.44 µM
O=C(Nc1ccc(Cl)cc1)Nc1nc2cc(-c3ccc4ncn(Cc5ccccc5)c(=O)c4c3)ccc2s1,NCI-H1975,MTT,72 h,> 20 µM
CCCCn1cnc2ccc(-c3ccc(NC(=O)NCCC)nc3)cc2c1=O,NCI-H1975,CCK-8,72 h,8.75 µM
O=C(Nc1ccc(F)cc1)Nc1nc2cc(-c3ccc4ncn(CCN5CCOCC5)c(=O)c4c3)ccc2s1,NCI-H1975,MTT,72 h,4.31 µM
Cc1cccc(NC(=O)Nc2ccc(-c3ccc4ncn(Cc5ccccc5)c(=O)c4c3)cn2)c1,NCI-H1975,CCK-8,72 h,> 10 µM
Cc1ncsc1-c1ccc(CNC(=O)[C@@H]2C[C@@H](O)CN2C(=O)[C@@H](NC(=O)C2(F)CC2)C(C)(C)C)c(OCCOc2ccc(CN3CCN(c4cc(-c5ccccc5O)nnc4N)CC3)cc2)c1,HCC515,ATP luminescence,7 days,0.261 µM
CCCn1cnc2ccc(-c3ccc(N4CCC(C)CC4=O)nc3)cc2c1=O (centres unmarked),NCI-H1975,CCK-8,72 h,> 10 µM
O=C(Nc1ccc(C(F)(F)F)cc1)Nc1nc2cc(-c3ccc4ncn(CCN5CCOCC5)c(=O)c4c3)ccc2s1,NCI-H1975,MTT,72 h,1.77 µM
